Source: PubChem
Avidin fluor = compound fluoresces at 488/530 nm on avidin beads | fluorescence (KMESF) at 10 µM | compound fluorescence 488/530 nm, flow cytometry; stronger effect = higher value | actives 0.38% (n = 220,000); in the data active = fluorescence above about 47
ABCB1 block = blocks JC-1 efflux by human ABCB1 transporter; P08183; CCRF-Adr cells, flow cytometry; inhibition, % at 6.6 µM; actives 0.067% (n = 190,000); AID 1326; in the data active = inhibition above about 40%;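 also: higher value means more JC-1 retained so stronger ABCB1 efflux block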
PKD1 kinase inh = PKD1 (human) kinase inhibition; Q15139; PKD1 kinase fluorescence polarization assay; inhibition, % (concentration not given with the values); actives 0.056% (n = 200,000)
ABCG2 block = human ABCG2 inhibition, ABCB1 as counter-screen; IgMXP3 cells, JC-1 efflux, flow cytometry; inhibition, % at 6.6 µM; Q9UNQ0; actives 0.1% (n = 190,000);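 active = inhibition above 80%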
Target sequence (Q9UNQ0 whole entry, looked up): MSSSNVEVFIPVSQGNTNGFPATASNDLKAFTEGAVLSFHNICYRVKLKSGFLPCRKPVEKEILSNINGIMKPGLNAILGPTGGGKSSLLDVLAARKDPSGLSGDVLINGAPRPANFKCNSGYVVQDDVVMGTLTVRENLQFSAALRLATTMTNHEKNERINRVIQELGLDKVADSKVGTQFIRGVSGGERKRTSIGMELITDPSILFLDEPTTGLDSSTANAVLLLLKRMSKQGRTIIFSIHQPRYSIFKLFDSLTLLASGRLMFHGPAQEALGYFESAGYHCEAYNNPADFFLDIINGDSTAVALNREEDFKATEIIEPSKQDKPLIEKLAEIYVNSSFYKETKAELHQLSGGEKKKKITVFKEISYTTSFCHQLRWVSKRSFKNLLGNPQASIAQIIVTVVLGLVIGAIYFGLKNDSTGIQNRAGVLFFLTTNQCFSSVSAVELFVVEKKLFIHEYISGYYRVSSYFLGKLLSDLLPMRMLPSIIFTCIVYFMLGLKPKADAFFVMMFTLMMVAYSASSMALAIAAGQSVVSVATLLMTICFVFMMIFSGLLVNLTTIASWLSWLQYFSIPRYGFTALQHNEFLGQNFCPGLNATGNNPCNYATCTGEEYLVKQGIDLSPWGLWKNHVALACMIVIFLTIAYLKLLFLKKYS
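Test system: IgMXP3 (ABCG2) plus far-red-tagged CCRF-Adr (ABCB1) cells. Reagent: JC-1 dye as substrate. Timing: 10 min exposure at 25 °C with rotation, no wash. Measured by: flow cytometric JC-1 green MFI at 530 nm. Read-out: percent efflux inhibition, scaled nicardipine 100% to DMSO 0%. Control set: nicardipine and DMSO wells.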
Lmaj promast = inhibitors of Leishmania major promastigote growth | inhibition, % at 10 µM | actives 9% (n = 200,000) | Leishmania major promastigotes, resazurin fluorescence viability;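 also: promastigotes grown with compound for 44 hours at 28 °C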
GSH fluor = compound fluoresces at 488/530 nm on GSH beads; GSH beads flow cytometry, compound fluorescence 488/530 nm; stronger effect = higher value; fluorescence (KMESF) at 10 µM; actives 0.25% (n = 190,000); AID 1776; in the data active = fluorescence above about 89;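 also: glutathione beads carrying GST-tagged Bcl family fusion proteins plus one bare bead set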
Of the large screens only hits and unclear results are named; the others gave an inactive call. Shown is part of a subset that was picked to be rich in hits. Rule as the data show it, unless noted: active = inhibition above about 50%; inactive = the rest.

COc1cc(/C=N/Nc2nc3ccccc3[nH]2)cc(OC)c1O	none
c1ccc2oc(-c3ccc(Nc4nc(N5CCCCC5)nc(N5CCOCC5)n4)cc3)nc2c1	Lmaj promast 73.7
Cc1nc2c(-c3ccccc3)c(C)nn2c(C)c1CCC(=O)NC(C)CCc1ccco1 (centres undefined)	Lmaj promast 100.0
CC(C)N(C(=O)c1ccc(C(=O)Nc2ccc([N+](=O)[O-])cc2)cc1)C(C)C	none
Cc1oc2c(cc(NS(=O)(=O)c3ccc4c5c(cccc35)C(=O)N4)c3ccccc32)c1C(=O)OC(C)C	Lmaj promast 58
Cc1ccc(Nc2nc(N/N=C/c3c[nH]c4ccccc34)nc(N3CCOCC3)n2)cc1	Lmaj promast 54.0
COc1ccc(C(=O)NCc2ccc(C)cc2)cc1S(=O)(=O)N1CCCc2ccccc21	Lmaj promast 99
Cn1c(Cc2cccc3ccccc23)nnc1SCC(=O)N1CCN(c2ccccc2)CC1	Lmaj promast 57.5
Cc1nc2ccc(S(=O)(=O)NCC(=O)NC(C)c3ccccc3)cc2s1 (centres undefined)	none
COc1ccc(-n2c(C)cc(/C=C3\SC(=S)N(Cc4ccco4)C3=O)c2C)cc1	Lmaj promast 68
CN(C)S(=O)(=O)c1cccc(C(=O)Nc2ccccc2[N+](=O)[O-])c1	none
CCn1nnnc1-c1ccc(OC)c(S(=O)(=O)Nc2ccc(C)c(C)c2)c1	Lmaj promast 99
CC(C)(C)c1ccc(OCC(=O)N/N=C/c2cc(Br)ccc2OC(=O)c2ccco2)cc1	Lmaj promast 94
CCOC(=O)Cc1csc(NC(=O)Cn2c(=O)oc3ccccc32)n1	none (no result: ABCB1 block, PKD1 kinase inh, ABCG2 block, Lmaj promast, GSH fluor)
CCCOc1ccc(CCC(=O)N/N=C/c2ccc([N+](=O)[O-])o2)cc1	none (no result: ABCB1 block, PKD1 kinase inh, ABCG2 block, Lmaj promast, GSH fluor)
COc1cc(/C=N/Nc2ccc(F)cc2F)cc(OC)c1O	Lmaj promast 68
O=S(=O)(NC1CCCCC1Oc1ccccc1)c1ccc(Cl)cc1 (centres undefined)	Lmaj promast 74.8
COC(=O)c1ccccc1NC(=O)NC1CCN(Cc2ccccc2)CC1	none
COc1ccc(N=N/C(=C\O)C(=O)c2cccs2)cc1	Lmaj promast 69.0
CCCCC(=O)OCc1nc(N)nc(Nc2ccccc2C)n1	Lmaj promast 63
COc1ccc(S(=O)(=O)N(C(=O)c2ccncc2)c2ccc(OC(=O)c3ccncc3)cc2)cc1	none
Cc1cc(C)c2nc(N3CCC(C(=O)NCCCN4CC(C)CC(C)C4)CC3)sc2c1 (centres undefined)	Lmaj promast 98.6
CCOc1c(Cl)cc(CNCC(O)c2ccccc2)cc1OC (centres undefined)	none
O=C(Cn1nnc(-c2ccccc2Cl)n1)N1CCN(S(=O)(=O)c2ccc(Cl)cc2)CC1	Lmaj promast 98.7
Cc1ccc(NC(=S)N2CCCC(c3nc4ccc(C)cc4[nH]3)C2)c(C)c1 (centres undefined)	Lmaj promast 62.4
CCC(=O)NC(c1cccc([N+](=O)[O-])c1)c1c(OC(C)=O)ccc2ccccc12 (centres undefined)	Lmaj promast 79.9
O=C(Nc1ncc(Cc2cccc(C(F)(F)F)c2)s1)c1ccc(-c2cccc([N+](=O)[O-])c2)o1	Lmaj promast 91
O=C1c2ccccc2C(=O)c2c1ccc(C(=O)N1CCCCC1)c2NCCO	none
O=C(NCCC1=CCCCC1)C(=O)NCC(c1ccco1)N1CCN(c2ccccc2)CC1 (centres undefined)	Lmaj promast 88
CCN1CCCC1CNCc1cccc(OC)c1OCc1ccccc1F (centres undefined)	Lmaj promast 99.7
COc1ccc(NC(=O)CCc2c(C)nc3nc(C)nn3c2C)cc1	none
Clc1ccc(SCCCN2CCCCC2)cc1	none (no result: ABCB1 block, PKD1 kinase inh, ABCG2 block, Lmaj promast, GSH fluor)
Nc1c(S(=O)(=O)c2cccc(Cl)c2)c2nc3ccccc3nc2n1/N=C/c1ccc(O)c(O)c1	Lmaj promast 99.6
COC(=O)C1=C(N)Oc2c(oc(CO)cc2=O)C1c1ccc(F)cc1 (centres undefined)	none (no result: ABCB1 block, PKD1 kinase inh, ABCG2 block, Lmaj promast, GSH fluor)
Brc1ccc(C2=Nn3c(Cn4nnc5ccccc54)nnc3SC2)cc1	none (no result: ABCB1 block, PKD1 kinase inh, ABCG2 block, Lmaj promast, GSH fluor)
COc1cccc(N(C(=O)CS(=O)CC(=O)Nc2ccc(F)cc2)C(C(=O)NC2CCCCC2)c2cccs2)c1 (centres undefined)	none
CC(C)Nc1nc(NC(C)C)nc(OCCOC(=O)Nc2ccccc2)n1	none (no result: ABCB1 block, ABCG2 block)
O=C(CCl)c1ccc2c(c1)CCN2C(=O)C1CC1	Lmaj promast 100.5
Cc1ccc(-n2cc3c(=O)n(C)c(=O)n(C)c3c2)cc1C	none
O=S(=O)(c1ccc(F)c(F)c1F)N1CCN(C(=S)Nc2ccccc2)CC1	none
